Measured values taken from paper PMC11310838 (RSC Advances, 2024).

What was measured:
[1] = system: HEPG2 cell line; assay: Sulforhodamine B; type: cell-based, human; conditions: Homo sapiens, HepG2, 48 h; for IC50: read-out: IC50 (μM) ± SD HEPG2; for inhibition at 100 µM: read-out: Percentage of cell growth inhibition at [100 μM] HEPG2
Outline: (§1)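 Carcinoma lines came from the National Cancer Institute, Cairo, and were grown as monolayers in DMEM with 10% FBS and 1% penicillin–streptomycin. Final DMSO was ≤0.1% (v/v). Cells were treated for 48 h either at a single 100 μM dose (% growth inhibition) or at 0, 6.25, 12.5, 25 and 50 μM. SRB staining was read at 570 nm as % viability. IC50 came from dose–response curve fitting.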

[2] = target: EGFR kinase (Homo sapiens, UniProt P00533); assay: EGFR kinase inhibitory assay; type: biochemical; conditions: for % of EGFR inhibition: concentration not given, average of three replicates
Sequence of EGFR kinase (P00533 25-1210): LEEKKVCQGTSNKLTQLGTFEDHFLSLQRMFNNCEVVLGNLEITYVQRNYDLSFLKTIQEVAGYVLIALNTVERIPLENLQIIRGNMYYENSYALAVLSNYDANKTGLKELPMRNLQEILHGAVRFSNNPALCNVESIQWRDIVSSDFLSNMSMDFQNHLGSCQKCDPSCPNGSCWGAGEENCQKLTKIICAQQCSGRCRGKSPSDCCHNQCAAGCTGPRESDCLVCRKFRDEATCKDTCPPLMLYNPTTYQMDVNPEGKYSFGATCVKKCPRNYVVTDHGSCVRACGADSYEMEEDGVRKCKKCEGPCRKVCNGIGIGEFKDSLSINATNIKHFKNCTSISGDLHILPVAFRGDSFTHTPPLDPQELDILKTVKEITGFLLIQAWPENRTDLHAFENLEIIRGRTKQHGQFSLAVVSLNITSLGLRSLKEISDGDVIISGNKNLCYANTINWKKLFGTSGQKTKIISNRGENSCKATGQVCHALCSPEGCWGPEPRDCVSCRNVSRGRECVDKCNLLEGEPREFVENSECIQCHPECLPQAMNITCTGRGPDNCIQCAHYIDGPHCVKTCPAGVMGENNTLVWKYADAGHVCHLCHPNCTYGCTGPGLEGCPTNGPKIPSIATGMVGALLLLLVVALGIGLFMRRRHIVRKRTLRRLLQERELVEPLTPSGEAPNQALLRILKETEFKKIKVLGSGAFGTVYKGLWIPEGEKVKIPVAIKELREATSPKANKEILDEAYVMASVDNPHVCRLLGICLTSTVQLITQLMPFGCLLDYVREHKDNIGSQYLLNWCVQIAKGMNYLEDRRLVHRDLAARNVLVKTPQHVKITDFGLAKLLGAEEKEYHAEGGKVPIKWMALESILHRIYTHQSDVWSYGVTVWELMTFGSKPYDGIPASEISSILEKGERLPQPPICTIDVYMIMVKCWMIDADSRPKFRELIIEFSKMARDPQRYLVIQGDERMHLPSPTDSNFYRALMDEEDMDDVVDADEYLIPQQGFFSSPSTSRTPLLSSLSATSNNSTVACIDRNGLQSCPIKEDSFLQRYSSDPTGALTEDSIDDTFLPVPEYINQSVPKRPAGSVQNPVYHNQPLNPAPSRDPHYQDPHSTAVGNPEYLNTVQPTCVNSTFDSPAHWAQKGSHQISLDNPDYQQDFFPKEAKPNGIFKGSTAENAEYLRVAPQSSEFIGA

[3] = system: HDF cell line (Human Dermal Fibroblasts); assay: Sulforhodamine B; type: cell-based; conditions: Homo sapiens, HDF, 48 h, read-out: Percentage of cell growth inhibition at [100 μM] HDF
Outline: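 Normal human dermal fibroblasts came from the National Cancer Institute, Cairo. Final DMSO was ≤0.1% (v/v). Cells were exposed to the test compound at a single 100 μM dose for 48 h. Growth inhibition was measured by the sulforhodamine-B method, with absorbance read at 570 nm and expressed as percentage of cell viability.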

[4] = system: HCT116 cell line; assay: Sulforhodamine B; type: cell-based, human; conditions: Homo sapiens, HCT-116, 48 h; for IC50: read-out: IC50 (μM) ± SD HCT116, 48 h treatment, SRB; for inhibition at 100 µM: read-out: Percentage of cell growth inhibition at [100 μM] HCT116
Outline: as §1

[5] = system: MCF7 cell line; assay: Sulforhodamine B; type: cell-based, human; conditions: Homo sapiens, MCF7, 48 h; for IC50: read-out: IC50 (μM) ± SD MCF7; for inhibition at 100 µM: read-out: Percentage of cell growth inhibition at [100 μM] MCF7
Outline: as §1

[6] = system: cancer cell lines (HCT116, HEPG2, MCF7); assay: SRB single-dose screen, summary over cancer cell lines; type: cell-based; conditions: Homo sapiens, 48 h, read-out: percentage of cell growth inhibition on the cancer cell lines
Outline: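 Human carcinoma lines grown as monolayers in DMEM with 10% FBS and 1% penicillin–streptomycin. Each test compound was applied once at 100 μM for 48 h, with final DMSO at most 0.1% (v/v) in control and treated wells. Growth was measured by sulforhodamine-B staining, with OD read at 570 nm. Percentage growth inhibition was calculated from viability relative to the untreated control.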

Row | IC50 [1] [µM] | IC50 [2] [µM] | % of EGFR inhibition [2] [%] | IC50 [4] [µM] | IC50 [5] [µM] | SMILES | inhibition at 100 µM [1] [%] | inhibition at 100 µM [3] [%] | inhibition at 100 µM [4] [%] | inhibition at 100 µM [5] [%] | inhibition at 100 µM [6] [%]
1 | 41.3 ± 3.9 | 0.0035 ± 0.0001 | 89.7 ± 2.8 | 20.7 ± 1.5 | 48.5 ± 4.8 | NC(=S)NN=Cc1ccccc1OCC(=O)N1CCN(C(=O)COc2ccccc2C=NNC(N)=S)CC1 [Compound 7b, 1,1′-(Piperazine-1,4-diyl)bis(2-(2-(2-carbamothioylhydrazono)methylphenoxy)ethanone)] | 89.1 ± 2.22 | 66.5 ± 11.5 | 90.1 ± 3.41 | 88.9 ± 5.46 | > 80
2 | 23.8 ± 4 | 0.0121 ± 4e-05 | 83.7 ± 1.4 | 9.98 ± 2 | 13.7 ± 2.3 | Cc1nc(NN=Cc2ccc(OCC(=O)N3CCN(C(=O)COc4ccc(C=NNc5nc(C)c(N=Nc6ccccc6)s5)cc4)CC3)cc2)sc1N=Nc1ccccc1 [Compound 9a, 1,1′-(Piperazine-1,4-diyl)bis(2-(4-(((4-methyl-5-(phenylazo)thiazol-2-yl)hydrazono)methyl)-phenoxy)ethanone)] | 74.7 ± 4.49 | 18.2 ± 11.5 | 81 ± 3.91 | 85.9 ± 5.94 | > 80
3 | 26.5 ± 2.7 | 0.0546 ± 0.0009 | 74.8 ± 1.6 | 11.5 ± 2.5 | 24.7 ± 3.6 | Cc1ccc(N=Nc2sc(NN=Cc3ccc(OCC(=O)N4CCN(C(=O)COc5ccc(C=NNc6nc(C)c(N=Nc7ccc(C)cc7)s6)cc5)CC4)cc3)nc2C)cc1 [Compound 9b, 1,1′-(Piperazine-1,4-diyl)bis(2-(4-(((4-methyl-5-(4-tolylazo)thiazol-2-yl)hydrazono)methyl)-phenoxy)ethanone)] | 56.5 ± 4.93 | 27.6 ± 25.1 | 85.2 ± 2.11 | 89.5 ± 2.34 | > 80
4 | 32.2 ± 4.5 |  |  | 20.4 ± 3.4 | 22 ± 4.5 | Cc1nc(NN=Cc2ccc(OCC(=O)N3CCN(C(=O)COc4ccc(C=NNc5nc(C)c(N=Nc6ccc([N+](=O)[O-])cc6)s5)cc4)CC3)cc2)sc1N=Nc1ccc([N+](=O)[O-])cc1 [Compound 9e, 1,1′-(Piperazine-1,4-diyl)bis(2-(4-(((4-methyl-5-(4-nitrophenylazo)thiazol-2-yl)hydrazono)methyl)-phenoxy)ethanone)] | 77.5 ± 7.73 | 18.6 ± 32.1 | 86.8 ± 2.09 | 84.6 ± 2.02 | > 80
5 | 24.5 ± 4 |  |  | 18.4 ± 4 | 19.4 ± 3 | O=C(COc1ccc(C=NN=c2sc(-c3ccc(Cl)cc3)nn2-c2ccccc2)cc1)N1CCN(C(=O)COc2ccc(C=NN=c3sc(-c4ccc(Cl)cc4)nn3-c3ccccc3)cc2)CC1 [Compound 13b, 1,1′-(Piperazine-1,4-diyl)bis(2-(4-(((5-(4-chlorophenyl)-3-phenyl-1,3,4-thiadiazol-2(3H)-ylidene)-hydrazono)methyl)phenoxy)ethanone)] | 85.1 ± 3.16 | 79.2 ± 3.71 | 89.3 ± 2.83 | 90.8 ± 1.39 | > 80
